The values below come from ChEMBL document CHEMBL5390224, “Design, synthesis, and biological evaluation of a novel series of 1,2,4-oxadiazole inhibitors of SLACK potassium channels: Identification of in vitro tool VU0935685” (Bioorg Med Chem, 2023).

Calls of active or inactive are those of the source. The calls are words filed in the database; no cut-off is given here.

The subject of series [1] is HEK293. Description: Activation of wild-type human SLACK expressed in HEK293 cells assessed as efficacy at 30 uM by thallium flux assay relative to control. It is filed as cell-based.
Series [2] is described as follows: Activation of wild-type human SLACK expressed in HEK293 cells by thallium flux assay. Format: cell-based. The essentials:
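Stable monoclonal HEK293 line with WT SLACK, dye-loaded 1 h at room temperature (Thallo-AM, probenecid, masking dye, Pluronic), pH 7.3 buffer. Compound added 120 s before Tl2SO4 stimulus (2.5 mM), kinetic fluorescence imaging 120 s. Concentrations 1.5 nM–30 μM, half-log steps, ≥3 replicate wells per series.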

Series [3] in a line: Metabolic stability in mouse liver microsomes assessed as compound remaining measured after 10 min in presence of NADPH. It is filed as ADME, Microsome. The essentials: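 Mouse liver microsomes (0.5 mg/mL) with compound (5 μM) preincubated 5 min at 37 °C in 100 mM potassium phosphate, pH 7.4. Reaction started with NADPH (1 mM) plus MgCl2 (3 mM). Samples at 0 and 10 min quenched in cold acetonitrile with internal standard; percent remaining by LC/MS/MS.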

The test system of series [4] is CHO. Description: Inhibition of wild-type human SLACK expressed in CHO cells assessed as efficacy at 30 uM by whole cell voltage clamp electrophysiology assay. Format: cell-based. Particulars: Cricetulus griseus.
Series [5] is described as follows: Inhibition of wild-type human SLACK expressed in CHO cells by whole cell voltage clamp electrophysiology assay. Format: cell-based. The conditions noted are these: Cricetulus griseus. In short, it runs like this: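 Automated whole-cell patch clamp at room temperature. External (mM): NaCl 105, KCl 4, MgCl2 1, CaCl2 5, HEPES 10, NMDG-Cl 40, pH 7.4. Internal: NaCl 70, KF 70, KCl 10, EGTA 5, HEPES 5, pH 7.2. Concentrations 0.125–30 μM in half-log steps, ≥3 cells per series.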

The nature of series [6]: Plasma protein binding in mouse assessed as unbound fraction by equilibrium dialysis method. It is filed as ADME, cell-free. The essentials:
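Equilibrium dialysis, 12–14 K MWCO cellulose membrane: plasma spiked to 5 μM final versus 25 mM phosphate buffer pH 7.4, 6 h at 37 °C, shaking 200 rpm. Both sides matrix-matched, acetonitrile extraction with internal standard, LC/MS/MS quantitation. Triplicate.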
A general note: In equilibrium dialysis free small molecules cross a membrane that holds back macromolecules.

Series [7] concerns the target Calcium-activated potassium channel subunit alpha-1 (Homo sapiens) (UniProt Q12791). The series can be described thus: Inhibition of Maxi-K (unknown origin) expressed in HEK293 cells assessed as efficacy at 30 uM by thallium flux assay relative to control. Format: cell-based.
In series [8] the target is T1, Potassium channel subfamily T member 2 (Homo sapiens, UniProt Q6UVM3).
T1 sequence (Q6UVM3 whole entry): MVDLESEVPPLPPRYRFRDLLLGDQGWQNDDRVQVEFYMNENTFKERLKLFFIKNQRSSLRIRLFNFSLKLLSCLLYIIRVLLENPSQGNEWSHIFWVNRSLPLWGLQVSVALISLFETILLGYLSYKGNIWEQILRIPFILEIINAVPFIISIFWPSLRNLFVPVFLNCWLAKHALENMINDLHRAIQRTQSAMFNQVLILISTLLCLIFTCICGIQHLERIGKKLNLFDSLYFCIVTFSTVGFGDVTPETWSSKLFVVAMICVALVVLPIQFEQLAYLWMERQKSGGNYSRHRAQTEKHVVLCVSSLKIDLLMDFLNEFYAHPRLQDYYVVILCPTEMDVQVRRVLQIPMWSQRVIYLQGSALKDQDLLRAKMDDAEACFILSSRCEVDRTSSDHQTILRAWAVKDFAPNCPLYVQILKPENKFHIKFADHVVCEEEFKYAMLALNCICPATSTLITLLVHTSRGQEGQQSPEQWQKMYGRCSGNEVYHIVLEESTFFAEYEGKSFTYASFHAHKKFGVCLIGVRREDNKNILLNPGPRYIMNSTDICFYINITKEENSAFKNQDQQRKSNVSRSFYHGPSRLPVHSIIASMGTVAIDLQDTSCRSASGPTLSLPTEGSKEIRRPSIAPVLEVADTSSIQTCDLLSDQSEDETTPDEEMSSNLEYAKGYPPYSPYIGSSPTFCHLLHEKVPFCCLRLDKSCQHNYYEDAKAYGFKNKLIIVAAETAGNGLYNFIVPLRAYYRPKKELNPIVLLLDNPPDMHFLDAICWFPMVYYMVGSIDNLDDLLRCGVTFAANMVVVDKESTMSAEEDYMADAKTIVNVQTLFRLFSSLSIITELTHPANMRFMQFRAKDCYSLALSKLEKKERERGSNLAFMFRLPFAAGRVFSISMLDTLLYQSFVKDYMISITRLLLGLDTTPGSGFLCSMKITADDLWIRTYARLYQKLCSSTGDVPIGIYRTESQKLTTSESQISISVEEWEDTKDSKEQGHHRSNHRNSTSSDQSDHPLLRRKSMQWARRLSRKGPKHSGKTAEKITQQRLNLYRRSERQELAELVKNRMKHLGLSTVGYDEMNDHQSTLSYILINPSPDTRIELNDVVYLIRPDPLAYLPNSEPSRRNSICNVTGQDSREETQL
The series can be described thus: Inhibition of SLICK (unknown origin) expressed in HEK293 cells by thallium flux assay. It is filed as cell-based.

For series [9], the system named is HEK293. Description: Inhibition of human SLACK A934T mutant expressed in HEK293 cells assessed as efficacy at 30 uM by thallium flux assay relative to control. Format: cell-based. The essentials: (§1)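 Stable monoclonal HEK293 lines (WT or A934T SLACK) plated 20,000 cells/well; loaded 1 h at room temperature with Thallo-AM dye, 1.25 mM probenecid, masking dye, 0.3% Pluronic F-127 in buffer with 2.7 mM RbCl, pH 7.3. Compound preincubated 120 s, then Tl2SO4 stimulus (2.5 mM); fluorescence read 120 s. Concentration–response 1.5 nM–30 μM in half-log steps, ≥3 replicate wells.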

The target of series [10] is Voltage-gated inwardly rectifying potassium channel KCNH2 (Homo sapiens, UniProt Q12809). The series can be described thus: Inhibition of human ERG expressed in HEK293 cells at 10 uM by thallium flux assay. Format: toxicity, cell-based. Particulars: hek293, 10 µM.
Chain of Voltage-gated inwardly rectifying potassium channel KCNH2 (Q12809 whole entry): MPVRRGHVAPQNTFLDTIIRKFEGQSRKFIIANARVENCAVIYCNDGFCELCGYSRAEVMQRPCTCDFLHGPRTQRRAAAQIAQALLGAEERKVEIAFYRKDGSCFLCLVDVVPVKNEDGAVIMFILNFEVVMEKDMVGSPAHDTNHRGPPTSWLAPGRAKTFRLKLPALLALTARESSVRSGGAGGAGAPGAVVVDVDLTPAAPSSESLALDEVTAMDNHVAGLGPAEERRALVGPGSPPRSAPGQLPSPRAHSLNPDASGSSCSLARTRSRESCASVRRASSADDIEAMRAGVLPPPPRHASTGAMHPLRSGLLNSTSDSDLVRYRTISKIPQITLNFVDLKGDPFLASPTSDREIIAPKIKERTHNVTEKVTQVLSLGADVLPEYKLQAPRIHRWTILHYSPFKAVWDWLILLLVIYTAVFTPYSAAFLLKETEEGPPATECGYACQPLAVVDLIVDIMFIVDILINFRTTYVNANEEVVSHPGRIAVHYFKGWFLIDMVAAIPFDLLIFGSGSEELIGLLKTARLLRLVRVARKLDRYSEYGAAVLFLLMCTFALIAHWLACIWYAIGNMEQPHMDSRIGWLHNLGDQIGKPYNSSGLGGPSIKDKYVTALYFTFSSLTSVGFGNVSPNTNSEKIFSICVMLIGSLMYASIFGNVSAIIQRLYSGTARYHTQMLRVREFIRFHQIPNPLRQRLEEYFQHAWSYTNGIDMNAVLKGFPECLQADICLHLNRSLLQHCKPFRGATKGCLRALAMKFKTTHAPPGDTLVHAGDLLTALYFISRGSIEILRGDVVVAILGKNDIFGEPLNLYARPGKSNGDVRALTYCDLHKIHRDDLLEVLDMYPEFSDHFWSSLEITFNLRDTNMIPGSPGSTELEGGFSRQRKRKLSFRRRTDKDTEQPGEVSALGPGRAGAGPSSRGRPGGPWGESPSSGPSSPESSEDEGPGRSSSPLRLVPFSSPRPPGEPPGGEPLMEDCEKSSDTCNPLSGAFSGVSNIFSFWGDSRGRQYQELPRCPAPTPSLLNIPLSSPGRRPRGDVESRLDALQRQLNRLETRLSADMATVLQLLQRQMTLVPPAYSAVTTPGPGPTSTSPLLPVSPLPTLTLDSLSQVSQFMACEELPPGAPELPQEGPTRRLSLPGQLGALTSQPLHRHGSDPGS
Series [11] addresses Calcium-activated potassium channel subunit alpha-1 (Homo sapiens) (UniProt Q12791). The series can be described thus: Inhibition of Maxi-K (unknown origin) expressed in HEK293 cells by thallium flux assay. Format: cell-based.
Series [12] concerns the target T2, Potassium channel subfamily T member 2 (Homo sapiens) (UniProt Q6UVM3).
T2 sequence (whole entry): T1 sequence (Q6UVM3 whole entry)
The series can be described thus: Inhibition of SLICK (unknown origin) expressed in HEK293 cells assessed as efficacy at 30 uM by thallium flux assay relative to control. It is filed as cell-based.

Series [13] is described as follows: Inhibition of human SLACK A934T mutant expressed in HEK293 cells by thallium flux assay. Format: cell-based. The essentials:
as §1

The subject of series [14] is HEK293. Description: Inhibition of wild-type human SLACK expressed in HEK293 cells assessed as efficacy at 30 uM by thallium flux assay relative to control. Format: cell-based. In short, it runs like this:
as §1

Series [15] in a line: Efflux ratio of permeability in MDCK-MDR1 cells assessed as P-glycoprotein mediated efflux. It is filed as ADME, cell-based, Canis lupus familiaris. The conditions noted are these: dog.
A short description of series [16]: Apparent permeability in MDCK-MDR1 cells by bidirectional permeability assay. Format: ADME, cell-based, Canis lupus familiaris. The conditions noted are these: dog.

For orientation: EC50 means the midpoint of the concentration-response curve. A higher EC50 goes with weaker potency. As usually defined, the IC50 is the midpoint of a concentration-inhibition curve. Higher therefore signals weaker potency in that assay.

Chain of Calcium-activated potassium channel subunit alpha-1 (Homo sapiens) (Q12791 whole entry): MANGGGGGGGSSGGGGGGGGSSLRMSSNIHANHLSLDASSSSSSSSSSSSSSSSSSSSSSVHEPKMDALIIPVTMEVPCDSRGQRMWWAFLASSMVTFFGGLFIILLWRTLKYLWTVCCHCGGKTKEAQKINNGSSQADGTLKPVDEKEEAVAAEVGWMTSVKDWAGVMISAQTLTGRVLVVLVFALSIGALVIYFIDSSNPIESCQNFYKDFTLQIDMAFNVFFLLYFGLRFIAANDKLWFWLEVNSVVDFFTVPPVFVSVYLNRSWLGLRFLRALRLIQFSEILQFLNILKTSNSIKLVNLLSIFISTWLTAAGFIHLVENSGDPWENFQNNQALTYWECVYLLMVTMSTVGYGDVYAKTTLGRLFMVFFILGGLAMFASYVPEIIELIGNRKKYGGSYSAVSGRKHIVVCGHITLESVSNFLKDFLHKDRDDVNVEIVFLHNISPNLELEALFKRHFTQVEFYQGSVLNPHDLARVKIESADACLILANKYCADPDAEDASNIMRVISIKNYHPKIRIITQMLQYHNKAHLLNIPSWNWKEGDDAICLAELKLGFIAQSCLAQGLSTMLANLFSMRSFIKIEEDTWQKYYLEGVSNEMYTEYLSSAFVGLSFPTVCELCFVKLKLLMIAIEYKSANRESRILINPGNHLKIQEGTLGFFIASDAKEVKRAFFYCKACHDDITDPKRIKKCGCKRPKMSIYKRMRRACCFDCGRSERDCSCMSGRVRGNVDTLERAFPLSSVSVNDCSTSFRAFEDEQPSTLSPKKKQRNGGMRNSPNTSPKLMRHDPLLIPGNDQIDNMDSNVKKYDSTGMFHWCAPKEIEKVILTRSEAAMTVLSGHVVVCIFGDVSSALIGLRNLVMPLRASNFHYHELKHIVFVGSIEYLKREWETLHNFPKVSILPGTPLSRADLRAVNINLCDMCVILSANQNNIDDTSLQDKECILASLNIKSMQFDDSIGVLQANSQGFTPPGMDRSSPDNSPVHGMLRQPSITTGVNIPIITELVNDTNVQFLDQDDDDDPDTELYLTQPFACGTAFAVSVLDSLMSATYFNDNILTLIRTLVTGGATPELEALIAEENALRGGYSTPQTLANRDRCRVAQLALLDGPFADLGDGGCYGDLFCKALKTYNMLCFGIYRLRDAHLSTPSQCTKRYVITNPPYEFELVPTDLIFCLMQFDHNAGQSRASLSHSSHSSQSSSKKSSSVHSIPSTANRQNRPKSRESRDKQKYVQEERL

Take `COc1ccc(S(=O)(=O)N2CC(c3nc(-c4ccsc4)no3)C2)cc1`: the Efficacy in series [1] (filed as activator) was determined as 51%. In series [2], this molecule returned an EC50 of 3.2 µM.
Take `Cc1ccc2cccc(S(=O)(=O)N3CC(c4nc(-c5ccc(F)cc5)no4)C3)c2n1`: the Activity in [3] was found to be 26%. For the same molecule, the Efficacy came to 100% in [4], 72% in [9], 76% in [12] and 99% in series [14]. Also, the IC50 was 0.32 µM in [5], above 10 µM in [8] and 0.67 µM in [13]. The Fu in [6] is reported as below 0.01. Further, in [7], the Efficacy result was “inactive”. The “inhibition (INH)” value in series [10] is on record as “Not Active”. In series [11], the inhibition entry is “inactive”.
Turning to `COc1ccccc1S(=O)(=O)N1CC(c2nc(-c3ccsc3)no2)C1`, the Efficacy in series [1] was found to be 29%. The same molecule displayed an EC50 in series [2] of 8.1 µM.
Take `Cc1ccccc1S(=O)(=O)N1CC(c2nc(-c3ccsc3)no2)C1`: the Efficacy in series [1] (filed as activator) was 44%. It took 6.1 µM to reach a half-maximal effect in series [2] (EC50).
With `CCOc1ccccc1S(=O)(=O)N1CC(c2nc(-c3ccsc3)no2)C1`, the Ratio in [15] was determined as 0.65. The Activity in [3] was below 10%. Also, the Papp in series [16] is listed as 31.1 10^-6 cm/s. Besides, the Efficacy is 100% in [4], 72% in [9], 55% in [12] and 102% in [14]. The IC50 in series [5] was 0.64 µM; in series [8] it was above 10 µM; in series [13] it was 0.82 µM. Besides, the Fu in series [6] was 0.022. Besides, the Efficacy entry in series [7] is “inactive”. The inhibition result in [11] was “inactive”.
Consider `CCOc1ccccc1S(=O)(=O)N1CC(c2nc(-c3ccc(OC)cc3)no2)C1`, for which the Efficacy in series [1] stood at 21%. This molecule also displayed an EC50 in series [2] of 7.1 µM.
